Legend:
[1] = system: Human immunodeficiency virus 1; assay: Antiviral activity against HIV-1 infected CEM-SS cells was determined in XTT cytoprotection assay; type: functional, organism-based; settings: Human immunodeficiency virus 1, CEM-SS
Method in brief: (§1)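 CEM-SS cells infected with HIV-1 RF at MOI 0.01, scored by XTT dye-reduction cytoprotection. EC50 is the concentration giving 50% protection of infected cells. IC50 is the concentration causing 50% cytotoxicity (growth inhibition). High test concentration 316 μM.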

[2] = system: Human immunodeficiency virus 1; assay: Effective antiviral concentration against HIV-1 infected CEM-SS cells; type: functional, organism-based; settings: Human immunodeficiency virus 1, CEM-SS; method in brief: as §1
[3] = system: Human immunodeficiency virus 1; assay: Nucleocapsid p7 protein (NCp7) zinc finger domain reactivity was measured by Trp37 fluorescence assay expressed as the average decrease in relative fluorescence units over 30 min; type: functional
Method in brief: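 Recombinant HIV-1 NCp7 (pET3A construct expressed in E. coli BL21); intrinsic fluorescence of Trp37 in the C-terminal zinc finger monitored over 30 min after compound addition. Value is the mean fall in relative fluorescence units per minute across 30 min, taken as a readout of Zn ejection. Dithiane or DIBA-1 served as reference. Where glutathione pretreatment was used, 2 mM compound was held 2 h at 37 °C with 2–8 M excess reduced glutathione, then diluted 40-fold to 50 μM final compound.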

| Structure (SMILES) | IC50 [1] [µM] | EC50 [2] [µM] | Activity [3] [RFU min-1] |
| --- | --- | --- | --- |
| N=C(N)NS(=O)(=O)c1ccc(NC(=O)c2ccccc2SSc2ccccc2C(=O)Nc2ccc(S(=O)(=O)N=C(N)N)cc2)cc1 | > 316 | 111 | – |
| NS(=O)(=O)c1ccc(NS(=O)(=O)c2ccc(NC(=O)c3ccccc3SSc3ccccc3C(=O)Nc3ccc(S(=O)(=O)Nc4ccc(S(N)(=O)=O)cc4)cc3)cc2)cc1 | 43 | 2.3 | – |
| Cc1cc(C)nc(NS(=O)(=O)c2ccc(NC(=O)c3ccccc3SSc3ccccc3C(=O)Nc3ccc(S(=O)(=O)Nc4nc(C)cc(C)n4)cc3)cc2)n1 | 32.2 | 1.6 | – |
| CC(=O)NS(=O)(=O)c1ccc(NC(=O)c2ccccc2SC(=O)CCCC[n+]2cccc(Cl)c2)cc1.[Br-] | 264 | 54 | 0.2 |
| CC(=O)NS(=O)(=O)c1ccc(NC(=O)c2ccccc2SC(=O)CCCCC[n+]2ccccc2)cc1.[Br-] | 69.7 | 10.5 | 1.9 |
| O=C(NS(=O)(=O)c1ccc(-n2sc3ccccc3c2=O)cc1)c1ccccc1 | 49.5 | 9.3 | – |
| CC(=O)NS(=O)(=O)c1ccc(NC(=O)c2ccccc2NC(=O)CCl)cc1 | 202 | – | 0.3 |
| CC(=O)NS(=O)(=O)c1ccc(NC(=O)c2ccccc2SC(=O)CCCl)cc1 | 62 | 4.2 | 9.2 |
| NS(=O)(=O)c1ccc(NC(=O)c2ccccc2SSc2ccccc2C(=O)Nc2ccc(S(N)(=O)=O)cc2)cc1 | 217 | 0.85 | – |
| O=C(Nc1ccc(S(=O)(=O)c2ccc(NS(=O)(=O)Cc3ccccc3[N+](=O)[O-])cc2)cc1)c1ccccc1SSc1ccccc1C(=O)Nc1ccc(S(=O)(=O)c2ccc(NS(=O)(=O)Cc3ccccc3[N+](=O)[O-])cc2)cc1 | > 316 | 12.3 | 1.5 |
| Cc1nnc(NS(=O)(=O)c2ccc(-n3sc4ccccc4c3=O)cc2)s1 | 17.3 | 7.8 | – |
| COc1cnc(NS(=O)(=O)c2ccc(NC(=O)c3ccccc3SSc3ccccc3C(=O)Nc3ccc(S(=O)(=O)Nc4ncc(OC)cn4)cc3)cc2)nc1 | 55.5 | 2.1 | – |
| O=C(Nc1ccc(S(=O)(=O)Nc2nccs2)cc1)c1ccccc1SSc1ccccc1C(=O)Nc1ccc(S(=O)(=O)Nc2nccs2)cc1 | 18 | 1 | – |
| O=C(Nc1ccc(S(=O)(=O)c2ccc(NC(=O)c3ccccc3SSc3ccccc3C(=O)Nc3ccc(S(=O)(=O)c4ccc(NC(=O)c5ccc([N+](=O)[O-])cc5)cc4)cc3)cc2)cc1)c1ccc([N+](=O)[O-])cc1 | > 316 | 78 | 2.9 |
| COc1cc(NS(=O)(=O)c2ccc(-n3sc4ccccc4c3=O)cc2)nc(OC)n1 | 56.6 | 7.6 | – |
| O=C(Nc1ccc(S(=O)(=O)c2ccc(NC(=O)c3ccccc3SSc3ccccc3C(=O)Nc3ccc(S(=O)(=O)c4ccc(NC(=O)c5cccs5)cc4)cc3)cc2)cc1)c1cccs1 | 190 | 12.2 | – |
| Cc1ccnc(NS(=O)(=O)c2ccc(-n3sc4ccccc4c3=O)cc2)n1 | 57.4 | 8.8 | – |
| COc1ccc(NS(=O)(=O)c2ccc(-n3sc4ccccc4c3=O)cc2)nn1 | 55.3 | 22.6 | – |
| NS(=O)(=O)c1ccc(NS(=O)(=O)c2ccc(-n3sc4ccccc4c3=O)cc2)cc1 | 18.1 | 6.2 | – |
| O=C(Nc1ccc(S(=O)(=O)Nc2ncccn2)cc1)c1ccccc1SSc1ccccc1C(=O)Nc1ccc(S(=O)(=O)Nc2ncccn2)cc1 | 46.4 | 2 | – |
| Cc1nc(NS(=O)(=O)c2ccc(NC(=O)c3ccccc3SSc3ccccc3C(=O)Nc3ccc(S(=O)(=O)Nc4nc(C)c(C)o4)cc3)cc2)oc1C | 46.4 | 2.4 | – |
| O=c1c2ccccc2sn1-c1ccc(S(=O)(=O)Nc2ccc(Cl)nn2)cc1 | 19.2 | 7.1 | – |
| O=c1c2ccccc2sn1-c1ccc(S(=O)(=O)Nc2cnc3ccccc3n2)cc1 | 54.7 | 9.2 | – |
| CC(=O)NS(=O)(=O)c1ccc(NC(=O)c2ccccc2NC(=O)CCCl)cc1 | > 316 | – | 2 |
| Cc1cc(NS(=O)(=O)c2ccc(NC(=O)c3ccccc3SSc3ccccc3C(=O)Nc3ccc(S(=O)(=O)Nc4cc(C)nc(C)n4)cc3)cc2)nc(C)n1 | 18.2 | 1.9 | – |

| Structure (SMILES) | IC50 [1] [µM] | EC50 [2] [µM] | Activity [3] [RFU min-1] |
| --- | --- | --- | --- |
| Cc1cc(C)nc(NS(=O)(=O)c2ccc(-n3sc4ccccc4c3=O)cc2)n1 | 17.1 | 6.9 | – |
| Cc1cc(NS(=O)(=O)c2ccc(-n3sc4ccccc4c3=O)cc2)nc(C)n1 | 39.7 | 6.5 | – |
| O=c1c2ccccc2sn1-c1ccc(S(=O)(=O)Nc2ncccn2)cc1 | 50.8 | 6.5 | – |
| O=C(Nc1ccc(S(=O)(=O)Nc2ccnn2-c2ccccc2)cc1)c1ccccc1SSc1ccccc1C(=O)Nc1ccc(S(=O)(=O)Nc2ccnn2-c2ccccc2)cc1 | 19.5 | 0.33 | – |
| O=C(Nc1ccc(S(=O)(=O)Nc2ccc(Cl)nn2)cc1)c1ccccc1SSc1ccccc1C(=O)Nc1ccc(S(=O)(=O)Nc2ccc(Cl)nn2)cc1 | 18.3 | 2.9 | – |
| Cc1cc(NS(=O)(=O)c2ccc(NC(=O)c3ccccc3SSc3ccccc3C(=O)Nc3ccc(S(=O)(=O)Nc4cc(C)on4)cc3)cc2)no1 | 27.6 | 1.9 | – |
| Cc1noc(NS(=O)(=O)c2ccc(-n3sc4ccccc4c3=O)cc2)c1C | 39 | 12.8 | – |
| Cc1nnc(NS(=O)(=O)c2ccc(NC(=O)c3ccccc3SSc3ccccc3C(=O)Nc3ccc(S(=O)(=O)Nc4nnc(C)s4)cc3)cc2)s1 | 18.6 | 3.4 | – |
| O=C(Nc1ccc(S(=O)(=O)Nc2ccccn2)cc1)c1ccccc1SSc1ccccc1C(=O)Nc1ccc(S(=O)(=O)Nc2ccccn2)cc1 | 17.8 | 1.1 | – |
| Cc1noc(NS(=O)(=O)c2ccc(NC(=O)c3ccccc3SSc3ccccc3C(=O)Nc3ccc(S(=O)(=O)Nc4onc(C)c4C)cc3)cc2)c1C | 44.2 | 2.5 | – |
| CC(=O)NS(=O)(=O)c1ccc(-n2sc3ccccc3c2=O)cc1 | 34 | 12.6 | – |
| COc1cnc(NS(=O)(=O)c2ccc(-n3sc4ccccc4c3=O)cc2)nc1 | 57.6 | 17.8 | – |
| COc1cc(NS(=O)(=O)c2ccc(NC(=O)c3ccccc3SSc3ccccc3C(=O)Nc3ccc(S(=O)(=O)Nc4cc(OC)ncn4)cc3)cc2)ncn1 | 46.5 | 1.6 | – |
| O=C(Nc1ccc(S(=O)(=O)Nc2cnc3ccccc3n2)cc1)c1ccccc1SSc1ccccc1C(=O)Nc1ccc(S(=O)(=O)Nc2cnc3ccccc3n2)cc1 | 22.2 | 0.72 | – |
| COc1cc(NS(=O)(=O)c2ccc(NC(=O)c3ccccc3SSc3ccccc3C(=O)Nc3ccc(S(=O)(=O)Nc4cc(OC)nc(OC)n4)cc3)cc2)nc(OC)n1 | 52.5 | 2.1 | – |
| Cc1ccnc(NS(=O)(=O)c2ccc(NC(=O)c3ccccc3SSc3ccccc3C(=O)Nc3ccc(S(=O)(=O)Nc4nccc(C)n4)cc3)cc2)n1 | 56.7 | 4.2 | – |
| COc1ccc(NS(=O)(=O)c2ccc(NC(=O)c3ccccc3SSc3ccccc3C(=O)Nc3ccc(S(=O)(=O)Nc4ccc(OC)nn4)cc3)cc2)nn1 | 53.8 | 4.2 | – |
| CC(=O)NS(=O)(=O)c1ccc(NC(=O)c2ccccc2NC(=O)CCCC[n+]2ccccc2)cc1.[Br-] | > 316 | – | 2.6 |
| O=C(CCCCBr)Sc1ccccc1C(=O)Nc1ccc(S(=O)(=O)c2ccc(NS(=O)(=O)Cc3ccccc3[N+](=O)[O-])cc2)cc1 | > 316 | – | 1.9 |
| CC(=O)NS(=O)(=O)c1ccc(NC(=O)c2ccccc2SSc2ccccc2C(=O)Nc2ccc(S(=O)(=O)NC(C)=O)cc2)cc1 | > 200 | 1.5 | – |
| O=c1c2ccccc2sn1-c1ccc(S(=O)(=O)c2ccc([N+](=O)[O-])cc2)cc1 | > 316 | – | 4.1 |
| O=C(NS(=O)(=O)c1ccc(NC(=O)c2ccccc2SSc2ccccc2C(=O)Nc2ccc(S(=O)(=O)NC(=O)c3ccccc3)cc2)cc1)c1ccccc1 | 54.1 | 3.8 | – |
| Cc1cc(NS(=O)(=O)c2ccc(-n3sc4ccccc4c3=O)cc2)no1 | 54.6 | 8.7 | – |
| NS(=O)(=O)c1ccc(-n2sc3ccccc3c2=O)cc1 | 16.2 | – | – |
